Laboratory results published in ChEMBL document CHEMBL1123578, “Stereochemical studies on the cytochrome P-450 catalyzed oxidation of (S)-nicotine to the (S)-nicotine delta 1'(5')-iminium species” (J Med Chem, 1987).

Key:
Type in all cases: functional
Conditions in all cases: Microsome
Homo sapiens [1] = species on record: Homo sapiens; test: Percent Deuterium retention was measured for the corresponding alpha-cyano amine in the human liver microsomes and value from experiment I are reported.
Outline: (§1)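 Human liver microsomes from three separate sources (homogenized in 4 mL KCl/g liver), 3 mg protein/mL. E or Z (S)-nicotine-5'-d1 (0.5 mM) was incubated 30 min at 37 °C in 0.2 M K phosphate pH 7.4 with 1.5 mM MgCl2, 1.0 mM NaCN and 1 mg/mL NADPH. The 5'-cyano adducts were ether-extracted and measured by GC-EIMS SIM (m/z 109-111) with isotope and contaminant corrections.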

Homo sapiens [2] = species on record: Homo sapiens; test: Percent Deuterium retention was measured for the corresponding alpha-cyano amine in the human liver microsomes and value from experiment II are reported.; outline: as §1
Homo sapiens [3] = species on record: Homo sapiens; test: Percent Deuterium retention was measured for the corresponding alpha-cyano amine in the human liver microsomes and value from experiment III are reported; outline: as §1
Oryctolagus cuniculus [4] = species on record: Oryctolagus cuniculus; test: Percent Deuterium retention was measured for the corresponding alpha-cyano amine in the Dutch rabbit liver microsomes and value from experiment I are reported.
Outline: (§2)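 Liver microsomes from male Dutch rabbits (homogenized in 2 mL KCl/g liver), 3 mg protein/mL. The E or Z (S)-nicotine-5'-d1 (0.5 mM) was incubated in 0.2 M K phosphate pH 7.4 with 1.5 mM MgCl2, 1.0 mM NaCN and 1 mg/mL NADPH for 30 min at 37 °C.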

Oryctolagus cuniculus [5] = species on record: Oryctolagus cuniculus; test: Percent Deuterium retention was measured for the corresponding alpha-cyano amine in the Dutch rabbit liver microsomes and value from experiment II are reported.; outline: as §2
Oryctolagus cuniculus [6] = species on record: Oryctolagus cuniculus; test: Percent Deuterium retention was measured for the corresponding alpha-cyano amine in the Dutch rabbit liver microsomes and value from experiment IV are reported.; outline: as §2
Oryctolagus cuniculus [7] = species on record: Oryctolagus cuniculus; test: Percent Deuterium retention was measured for the corresponding alpha-cyano amine in the Dutch rabbit liver microsomes and value from experiment V are reported.; outline: as §2
Oryctolagus cuniculus [8] = species on record: Oryctolagus cuniculus; test: Percent Deuterium retention was measured for the corresponding alpha-cyano amine in the Dutch rabbit liver microsomes and value from experiment VI are reported.; outline: as §2
Oryctolagus cuniculus [9] = species on record: Oryctolagus cuniculus; test: Percent Deuterium retention was measured for the corresponding alpha-cyano amine in the Dutch rabbit liver microsomes and value from experiment III are reported.; outline: as §2
Homo sapiens [10] = species on record: Homo sapiens; test: Percent Deuterium retention was measured for the corresponding alpha-cyano amine in the human liver microsomes and value from experiment III are reported.; outline: as §1
Oryctolagus cuniculus [11] = species on record: Oryctolagus cuniculus; test: Percent Deuterium retention was measured for the corresponding alpha-cyano amine in the Dutch rabbit liver microsomes and value from experimentI V are reported.; outline: as §2

| Compound | Deuterium retention (Homo sapiens [1]) [%] | Deuterium retention (Homo sapiens [2]) [%] | Deuterium retention (Homo sapiens [3]) [%] | Deuterium retention (Oryctolagus cuniculus [4]) [%] | Deuterium retention (Oryctolagus cuniculus [5]) [%] | Deuterium retention (Oryctolagus cuniculus [6]) [%] | Deuterium retention (Oryctolagus cuniculus [7]) [%] | Deuterium retention (Oryctolagus cuniculus [8]) [%] | Deuterium retention (Oryctolagus cuniculus [9]) [%] | Deuterium retention (Homo sapiens [10]) [%] | Deuterium retention (Oryctolagus cuniculus [11]) [%] |
| --- | --- | --- | --- | --- | --- | --- | --- | --- | --- | --- | --- |
| CN1[C@@H](C#N)CC[C@H]1c1cccnc1 | 92 | 84 | 91 | 87 | 81 | 79 | 77 | 88 | 89 | – | – |
| CN1[C@H](C#N)CC[C@H]1c1cccnc1 | 3 | 24 | – | 34 | 22 | – | 27 | 16 | 30 | 3 | 28 |
